Drawing on ChEMBL document CHEMBL1821635, “Synthesis and evaluation of aliphatic-chain hydroxamates capped with osthole derivatives as histone deacetylase inhibitors” (Eur J Med Chem, 2011), this text covers IC50, GI50 and inhibition for 13 compounds.

One assay addresses T1, Histone deacetylase 8 (Homo sapiens, UniProt Q9BY41).
T1 sequence (Q9BY41 whole entry): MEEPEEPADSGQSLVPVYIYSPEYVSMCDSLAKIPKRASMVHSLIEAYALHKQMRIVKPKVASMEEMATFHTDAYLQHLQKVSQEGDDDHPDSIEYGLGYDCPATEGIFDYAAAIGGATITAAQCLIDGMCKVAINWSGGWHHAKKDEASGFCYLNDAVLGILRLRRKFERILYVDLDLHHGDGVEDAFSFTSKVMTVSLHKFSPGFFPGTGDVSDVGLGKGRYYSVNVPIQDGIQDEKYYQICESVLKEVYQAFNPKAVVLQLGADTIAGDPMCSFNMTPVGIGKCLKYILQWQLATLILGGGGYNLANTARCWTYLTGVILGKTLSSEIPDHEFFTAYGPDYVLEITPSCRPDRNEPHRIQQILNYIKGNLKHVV
The assay can be described thus: Inhibition of human HDAC8 using Boc-Lys(TFA)-AMC as substrate incubated 30 mins before substrate addition measured after 30 mins post substrate addition by fluorescence assay.

Another assay has as its system A549. The assay can be described thus: Antiproliferative activity against human A549 cells after 48 hrs by SRB assay. It counts as functional. Put shortly:
(§1)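 Cells seeded in medium with 5% FBS; after 24 h a T0 set fixed with 10% TCA. Compound or vehicle (0.1% DMSO) added for 48 h, then fixed with 10% TCA, stained with 0.4% SRB in 1% acetic acid, bound dye solubilized in 10 mM Trizma base, absorbance at 515 nm. GI50 = concentration halving net protein increase versus control, from [1−(Tx−T0)/(C−T0)]×100%.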

In a further assay the test system is PC-3. Description: Antiproliferative activity against human PC3 cells after 48 hrs by SRB assay. It counts as functional. The essentials: as §1
On the technique in general: In SRB staining, fixed cells bind dye roughly in proportion to their protein.

Assay [1] in a line: Antiproliferative activity against human Hep3B cells after 48 hrs by SRB assay. Type of assay: functional, Hep 3B2. Put shortly:
as §1

For another assay, the target named is Histone deacetylase 1 (Homo sapiens, UniProt Q13547). Description: Inhibition of HDAC1 using KI-177 as substrate incubated 30 mins before substrate addition measured after 30 mins post substrate addition by fluorescence assay.
Another assay deals with Histone deacetylase. Description: Inhibition of HDAC from human HeLa nuclear extract using Boc-Lys(Ac)-AMC as substrate incubated 30 mins before substrate addition measured after 30 mins post substrate addition by fluorescence assay. It counts as protein assay.
Assay [2] addresses T2, Protein deacetylase HDAC6 (Homo sapiens, UniProt Q9UBN7).
T2 sequence (Q9UBN7 whole entry): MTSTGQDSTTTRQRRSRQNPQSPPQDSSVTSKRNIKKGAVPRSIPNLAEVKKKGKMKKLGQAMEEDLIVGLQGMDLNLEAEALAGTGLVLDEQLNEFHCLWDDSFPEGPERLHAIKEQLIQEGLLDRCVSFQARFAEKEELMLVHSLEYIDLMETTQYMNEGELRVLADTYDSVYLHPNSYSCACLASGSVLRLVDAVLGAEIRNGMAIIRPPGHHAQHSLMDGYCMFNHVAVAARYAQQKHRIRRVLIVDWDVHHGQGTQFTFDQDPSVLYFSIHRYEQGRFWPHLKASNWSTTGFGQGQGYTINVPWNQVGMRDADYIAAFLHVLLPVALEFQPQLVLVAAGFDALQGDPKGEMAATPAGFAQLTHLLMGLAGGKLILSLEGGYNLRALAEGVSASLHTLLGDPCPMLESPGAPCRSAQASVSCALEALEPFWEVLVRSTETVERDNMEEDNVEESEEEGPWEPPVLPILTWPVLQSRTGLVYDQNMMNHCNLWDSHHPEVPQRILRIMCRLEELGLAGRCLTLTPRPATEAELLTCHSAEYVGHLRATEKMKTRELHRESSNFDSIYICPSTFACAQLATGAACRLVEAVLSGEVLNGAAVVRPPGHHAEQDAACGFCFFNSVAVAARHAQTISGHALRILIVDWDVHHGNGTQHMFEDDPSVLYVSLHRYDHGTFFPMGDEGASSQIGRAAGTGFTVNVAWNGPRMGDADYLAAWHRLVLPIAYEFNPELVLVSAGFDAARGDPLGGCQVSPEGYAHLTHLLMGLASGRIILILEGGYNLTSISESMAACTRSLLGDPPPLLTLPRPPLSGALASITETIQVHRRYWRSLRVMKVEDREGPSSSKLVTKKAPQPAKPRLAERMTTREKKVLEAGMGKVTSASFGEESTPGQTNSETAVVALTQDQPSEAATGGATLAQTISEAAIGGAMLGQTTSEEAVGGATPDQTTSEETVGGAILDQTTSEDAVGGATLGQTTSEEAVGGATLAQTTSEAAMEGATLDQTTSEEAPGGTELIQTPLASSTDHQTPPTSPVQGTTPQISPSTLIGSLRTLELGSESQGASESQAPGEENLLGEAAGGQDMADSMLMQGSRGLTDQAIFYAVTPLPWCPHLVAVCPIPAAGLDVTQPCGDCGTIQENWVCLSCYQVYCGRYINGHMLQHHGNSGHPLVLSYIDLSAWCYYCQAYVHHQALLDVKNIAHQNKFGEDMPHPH
Description: Inhibition of HDAC6 using Boc-Lys(Ac)-AMC as substrate incubated 30 mins before substrate addition measured after 30 mins post substrate addition by fluorescence assay.

The next assay concerns the target Histone deacetylase 4 (Homo sapiens, UniProt P56524). The assay can be described thus: Inhibition of HDAC4 using Boc-Lys(TFA)-AMC as substrate incubated 30 mins before substrate addition measured after 30 mins post substrate addition by fluorescence assay.
The target of assay [3] is T3, Histone deacetylase (Homo sapiens) (UniProt Q13547+O15379+Q9UBN7+Q92769+Q9UQL6+Q8WUI4+Q9BY41+Q96DB2+P56524+Q9UKV0+Q969S8). Description: Inhibition of HDAC in human prostate cancer cells assessed as induction of hyperacetylation of alpha-tubulin after 16 hrs by SDS-PAGE and Western blot analysis. It counts as cell-based. The conditions noted are these: Cancer cell lines. The essentials:
(§2)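 Cells exposed to inhibitor at […] for 16 h. Whole-cell lysates made in ice-cold Tris pH 7.4 buffer with Triton X-100, protease and phosphatase inhibitors, run on 13% SDS-PAGE gels. Western blot for acetylated histone H3 (polyclonal) or acetylated alpha-tubulin (monoclonal), beta-actin as loading control, HRP secondary, ECL detection.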
For orientation: Immunoblotting shows a protein as a band on a membrane.

Assay [4] concerns the target T3, Histone deacetylase (Homo sapiens). Description: Inhibition of HDAC in human prostate cancer cells assessed as induction of hyperacetylation of histone H3 after 16 hrs by SDS-PAGE and Western blot analysis. It counts as cell-based. The conditions noted are these: Cancer cell lines. Put shortly: as §2

Active and inactive are the calls of the source. The rule behind the calls is not given here.

Histone deacetylase 4, sequence (P56524 whole entry): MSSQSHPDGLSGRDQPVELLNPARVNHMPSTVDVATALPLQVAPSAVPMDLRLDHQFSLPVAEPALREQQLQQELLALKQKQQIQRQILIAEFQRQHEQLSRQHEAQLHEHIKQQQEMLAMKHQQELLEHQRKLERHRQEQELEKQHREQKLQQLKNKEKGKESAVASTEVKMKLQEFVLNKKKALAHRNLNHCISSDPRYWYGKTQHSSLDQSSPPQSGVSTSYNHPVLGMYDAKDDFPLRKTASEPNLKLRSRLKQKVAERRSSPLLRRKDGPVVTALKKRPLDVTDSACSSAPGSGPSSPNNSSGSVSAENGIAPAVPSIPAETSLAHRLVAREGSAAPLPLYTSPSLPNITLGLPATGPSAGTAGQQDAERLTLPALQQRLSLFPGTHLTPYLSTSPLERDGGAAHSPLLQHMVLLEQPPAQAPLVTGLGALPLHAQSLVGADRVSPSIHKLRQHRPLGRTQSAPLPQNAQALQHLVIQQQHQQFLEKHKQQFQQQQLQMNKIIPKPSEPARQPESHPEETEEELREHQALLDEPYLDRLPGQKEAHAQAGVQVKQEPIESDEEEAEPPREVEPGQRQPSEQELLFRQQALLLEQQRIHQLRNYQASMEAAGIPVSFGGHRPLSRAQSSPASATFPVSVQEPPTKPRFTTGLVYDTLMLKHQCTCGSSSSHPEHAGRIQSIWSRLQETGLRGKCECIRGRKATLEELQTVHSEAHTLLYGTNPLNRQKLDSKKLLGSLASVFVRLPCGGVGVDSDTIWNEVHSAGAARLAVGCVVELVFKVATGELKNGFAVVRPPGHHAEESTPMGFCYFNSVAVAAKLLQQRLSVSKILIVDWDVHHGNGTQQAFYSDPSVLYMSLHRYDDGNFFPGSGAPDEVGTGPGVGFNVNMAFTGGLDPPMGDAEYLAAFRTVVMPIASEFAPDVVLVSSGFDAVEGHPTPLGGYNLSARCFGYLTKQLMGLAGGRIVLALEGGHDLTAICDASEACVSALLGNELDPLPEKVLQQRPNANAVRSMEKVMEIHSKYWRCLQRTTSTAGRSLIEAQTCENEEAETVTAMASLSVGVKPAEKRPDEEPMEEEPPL
Histone deacetylase 1, sequence (Q13547 whole entry): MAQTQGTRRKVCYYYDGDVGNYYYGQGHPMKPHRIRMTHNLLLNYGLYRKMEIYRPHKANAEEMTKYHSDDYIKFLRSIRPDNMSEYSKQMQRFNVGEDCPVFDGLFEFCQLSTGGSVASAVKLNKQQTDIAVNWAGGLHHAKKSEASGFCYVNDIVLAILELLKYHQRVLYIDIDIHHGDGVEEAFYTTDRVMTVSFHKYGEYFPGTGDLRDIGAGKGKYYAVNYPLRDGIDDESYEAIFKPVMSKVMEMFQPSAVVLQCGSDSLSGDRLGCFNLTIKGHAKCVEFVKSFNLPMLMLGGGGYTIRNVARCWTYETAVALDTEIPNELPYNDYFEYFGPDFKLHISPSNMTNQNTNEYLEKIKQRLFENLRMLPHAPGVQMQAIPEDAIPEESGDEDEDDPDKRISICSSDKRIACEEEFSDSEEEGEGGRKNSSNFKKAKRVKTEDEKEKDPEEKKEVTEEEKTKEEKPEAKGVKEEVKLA

For `CC(C)CCc1c(OCCCCCCC(=O)NO)ccc2c1OC(=O)CC2`, the IC50 against Histone deacetylase 8 was 1080 nM; against Histone deacetylase 1, 52.7 nM; at Histone deacetylase, 23.7 nM; in assay [2] it was 40 nM; at Histone deacetylase 4 it was more than 10000 nM. The GI50 in the assay on A549 (Homo sapiens, A549, 48 h) is more than 30000 nM; in the assay on PC-3 (Homo sapiens, PC-3, 48 h) it was more than 30000 nM; in assay [1] (Homo sapiens, Hep3B, 48 h), more than 30000 nM.
In the case of `CC(C)CCc1c(OCCCCCC(=O)NO)ccc(CCC(=O)NO)c1O`, the GI50 is 5410 nM in the assay with A549 (Homo sapiens, A549, 48 h); 2520 nM in the assay with PC-3 (Homo sapiens, PC-3, 48 h); 1980 nM in [1] (Homo sapiens, Hep3B, 48 h). For the same compound, the concentration for half-maximal inhibition (IC50) at Histone deacetylase is recorded as 209.9 nM.
For `CC(C)CCc1c(OCCCCCCCC(=O)NO)ccc2c1OC(=O)CC2`, in that order: more than 30000 nM, more than 30000 nM, more than 30000 nM and 111.7 nM.
For `CC(C)CCc1c(OCCCCC(=O)NO)ccc(CCC(=O)NO)c1O`, the GI50 came out at 10000 nM in the assay with A549 (Homo sapiens, A549, 48 h); 14400 nM in the assay on PC-3 (Homo sapiens, PC-3, 48 h); 14100 nM in [1] (Homo sapiens, Hep3B, 48 h). Moreover, the IC50 at Histone deacetylase was determined as 426.3 nM.
On to `O=C(CCCCCCC(=O)Nc1ccccc1)NO` [VORINOSTAT], for which the GI50 was 790 nM with A549, 1020 nM in the assay with PC-3 and 1210 nM in [1].
For `CC(C)CCc1c(OCCCCCC(=O)NO)ccc2ccc(=O)oc12`, the GI50 in the assay with A549 (Homo sapiens, A549, 48 h) came out at 870 nM; in assay [1] (Homo sapiens, Hep3B, 48 h), 800 nM. Moreover, the IC50 against Histone deacetylase came to 128.2 nM.
Turning to `CC(C)CCc1c(OCCCCCC(=O)NO)ccc2c1OC(=O)CC2`, the GI50 is more than 30000 nM in the assay with A549 (Homo sapiens, A549, 48 h); more than 30000 nM in the assay on PC-3 (Homo sapiens, PC-3, 48 h); more than 30000 nM in assay [1] (Homo sapiens, Hep3B, 48 h). At Histone deacetylase, this compound gave an IC50 of 425.5 nM.
Take `CC(C)CCc1c(OCCCCC(=O)NO)ccc2ccc(=O)oc12`: the GI50 in the assay with A549 (Homo sapiens, A549, 48 h) is 2760 nM; in the assay on PC-3 (Homo sapiens, PC-3, 48 h), 1940 nM; in [1] (Homo sapiens, Hep3B, 48 h), 1310 nM. Moreover, the IC50 at Histone deacetylase was found to be 523.2 nM.
Turning to `CC(C)CCc1c(OCCCCCCCC(=O)NO)ccc(CCC(=O)NO)c1O`, the IC50 was 279 nM at Histone deacetylase 8; 41.5 nM against Histone deacetylase 1; 28.9 nM against Histone deacetylase; 14.2 nM in assay [2]; more than 10000 nM at Histone deacetylase 4. Moreover, the GI50 stood at 2670 nM with A549 (Homo sapiens, A549, 48 h); 1730 nM in the assay on PC-3 (Homo sapiens, PC-3, 48 h); 1270 nM in [1] (Homo sapiens, Hep3B, 48 h).
Consider `CC(C)CCc1c(OCCCCCCC(=O)NO)ccc2ccc(=O)oc12`, for which the inhibition result in assay [3] and in [4] was “Dose-dependent effect” in each case. For the same compound, the IC50 against Histone deacetylase 8 is 553 nM; on Histone deacetylase 1 it was 32.3 nM; on Histone deacetylase it was 22.2 nM; in [2] it was 15.2 nM; against Histone deacetylase 4 it was more than 10000 nM. Further, the GI50 in the assay on A549 (Homo sapiens, A549, 48 h) came out at 660 nM; in [1] (Homo sapiens, Hep3B, 48 h), 750 nM.
Take `CC(C)CCc1c(OCCCCC(=O)NO)ccc2c1OC(=O)CC2`: the GI50 in the assay with A549 (Homo sapiens, A549, 48 h) was more than 30000 nM; in the assay on PC-3 (Homo sapiens, PC-3, 48 h), more than 30000 nM; in assay [1] (Homo sapiens, Hep3B, 48 h), more than 30000 nM. This compound had an IC50 on Histone deacetylase of 711.6 nM.
Turning to `CC(C)CCc1c(OCCCCCCCC(=O)NO)ccc2ccc(=O)oc12`, the GI50 with A549 (Homo sapiens, A549, 48 h) is 2190 nM; in assay [1] (Homo sapiens, Hep3B, 48 h), 3580 nM. At Histone deacetylase, the IC50 came out at 39 nM.
Consider `CC(C)CCc1c(OCCCCCCC(=O)NO)ccc(CCC(=O)NO)c1O`, for which the inhibition result in [3] and in assay [4] was “inactive” throughout. The IC50 was 268 nM against Histone deacetylase 8; 42.9 nM at Histone deacetylase 1; 24.6 nM at Histone deacetylase; 15.9 nM in assay [2]; more than 10000 nM against Histone deacetylase 4. Moreover, the GI50 in the assay on A549 (Homo sapiens, A549, 48 h) came to 6160 nM; in the assay with PC-3 (Homo sapiens, PC-3, 48 h), 4730 nM; in assay [1] (Homo sapiens, Hep3B, 48 h), 4720 nM.

A word on the IC50: it is the concentration needed to halve the response being measured. A lower IC50 goes with higher potency. In general, GI50 refers to the concentration that inhibits growth by half. Read a low GI50 as greater sensitivity of the cells.
